ATG4B inhibitor: ATG4B (human) cysteine protease inhibition; ATG4B cleavage of LC3-PLA2, NBD-HPC fluorescence, 1 h; inhibition, % at 8.33 µM; actives 0.51% (n = 340,000); in the data active = inhibition above about 40%
Target sequence (Q9Y4P1 whole entry, looked up): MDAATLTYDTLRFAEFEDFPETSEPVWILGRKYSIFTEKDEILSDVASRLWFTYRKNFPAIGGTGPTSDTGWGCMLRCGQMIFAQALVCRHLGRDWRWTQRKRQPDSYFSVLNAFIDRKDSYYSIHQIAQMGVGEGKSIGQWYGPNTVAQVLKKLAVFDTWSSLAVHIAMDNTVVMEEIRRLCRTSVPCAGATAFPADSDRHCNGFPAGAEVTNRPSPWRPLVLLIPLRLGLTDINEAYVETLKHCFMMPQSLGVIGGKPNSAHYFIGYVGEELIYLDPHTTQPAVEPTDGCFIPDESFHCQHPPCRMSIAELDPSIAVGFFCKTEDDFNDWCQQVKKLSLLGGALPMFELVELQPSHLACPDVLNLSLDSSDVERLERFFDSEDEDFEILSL
Dynein cargo inh: blocks dynein driven cargo transport along microtubules; z-score, hits read low; 3617.4 mouse cells, GR-EGFP nuclear translocation imaging; test concentration mostly 20 µM; stimulated with dexamethasone, 1 µM; hits give low values; actives 0.47% (n = 220,000); AID 1381;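 active = plate z-score of nuclear minus cytoplasmic receptor signal below a set negative limit, without overly bright fluorescence or cell loss, cut at about -3.5 in these data, passing the limit was not always enough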;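 also: z-score of nuclear minus cytoplasmic ring GR-EGFP intensity difference per well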
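Buffer or medium: Induction medium lacking tetracycline, stripped serum | Also added: Dexamethasone agonist, 1.0 µM final, for 30 min | Timing: 48 h induction, 1 h compound, 30 min dex at 37 °C | Detection: Formaldehyde fixation, Hoechst nuclear stain, 10x automated fluorescence imaging | Measure: Nuclear versus cytoplasmic GR-EGFP signal, averaged per well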
Beta2AR agonist: activates human beta-2 adrenergic receptor causing internalization; P07550; Am2.2-beta2AR cells, FAP receptor internalization, flow cytometry; response, % (concentration not given with the values); actives 0.43% (n = 340,000);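 active = response above a set limit, near 3 SD of response in nonfluorescent compounds, cut at about 42% in these data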
MEKK3 PB1 HTS: raises or lowers MEK5 binding to the human MEKK3 PB1 domain; Q99759; actives 1.4% (n = 290,000); bead-based flow cytometry, Alexa488-MEK5 binding to MEKK3; actives lie on both sides; 0 = blocked by unlabeled MEK5, 100 = vehicle; binding response (% of control), % at 10 µM;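 active = binding response more than 3 SD above or below the average of its plate-row segment, actives on both sides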;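 also: Alexa488 bead fluorescence after subtracting the streptavidin-only scavenger bead signal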
MEKK2 mut-MEK5: signal of MEK5 binding to mutant human MEKK2 PB1 domain. bead flow cytometry, Alexa488-MEK5 binding to MEKK2 mutant. actives 0.35% (n = 290,000). percent response, % at 10 µM; in the data active = percent response above about 24%, passing the limit was not always enough
MEKK2 WT-MEK5: raises or lowers MEK5 binding to wildtype human MEKK2 PB1 domain; Q9Y2U5; binding response (% of control), % at 10 µM; actives 1.1% (n = 290,000); bead flow cytometry, Alexa488-MEK5 binding to MEKK2 WT; actives lie on both sides; AID 1531; in the data active = binding response below about 67% or above about 130%
MEKK2wt confirm: raises or lowers MEK5 binding to wildtype human MEKK2, retest. binding response (% of control), % at 10 µM. shares compounds with MEKK3 PB1 HTS. AID 1892. bead flow cytometry, Alexa488-MEK5 binding to MEKK2 WT; actives lie on both sides. actives 2.4% (n = 5,900); in the data active = binding response below about 16% or above about 210%; inactive = in between
MEKK2mut-MEK5: signal of MEK5 binding to mutant human MEKK2, retest. AID 1893. actives 2% (n = 5,900). percent response, % at 10 µM. shares compounds with MEKK3 PB1 HTS. bead flow cytometry, Alexa488-MEK5 binding to MEKK2 mutant; in the data active = percent response mostly above about 71%, no sharp cut-off; inactive = mostly below about 38%;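 also: higher means compound restores mutant binding toward wildtype level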
MEKK3 confirm: confirmation of inhibitors of MEK5 binding to human MEKK3. shares compounds with MEKK3 PB1 HTS. bead flow cytometry, Alexa488-MEK5 binding to MEKK3; hits give low values. binding response (% of control), % at 10 µM. actives 1.8% (n = 5,900);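 active = binding response below 72% of control, or above a set upper limit, though filed actives all read lower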;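 also: 100% = DMSO only wells and 0% = binding blocked by excess unlabeled MEK5; lower values mean stronger disruption of MEK5 binding to MEKK3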
* = called active by the depositor; / = no result given; ! = a repeat was not active; [ ] = another dose, or the depositor's remark. This is a sample that favours compounds with a hit; in the whole collection about 2.9% have one here.

SMILES	ATG4B inhibitor	Dynein cargo inh	Beta2AR agonist	MEKK3 PB1 HTS	MEKK2 mut-MEK5	MEKK2 WT-MEK5	MEKK2wt confirm	MEKK2mut-MEK5	MEKK3 confirm
CCN(c1cccc(C)c1)S(=O)(=O)c1ccc2c(c1)CCN2C(C)=O	-3	-0.88	-28	1.0*[inhibitor]	-10	-1.0*[inhibitor]	101	-4	103
Clc1ccc2c(c1)CCc1cccnc1C2=C1CCNCC1	/	4.6	/	103	3	144*!	127	15	110
CC(C)(C)NC(=O)NC(=O)COC(=O)c1ccc2c(c1)S(=O)(=O)N=C1CCCCCN12	-15	0.83	0	147*	3	103	102	11	99
Clc1ccc2nc(N3CCNCC3)nc(-c3ccccc3)c2c1	8	2.9	16	103	32	152*	108	0	102
CCN(CC)c1ccc(C=C(c2nnnn2-c2ccc(C)cc2)c2nnnn2-c2ccc(C)cc2)cc1	-3	2	-3	131*	1	102	95	2	104
CCN1CCN(c2ccc(S(=O)(=O)N3CCCCC3)cc2NC(=O)/C=C/c2cc(OC)ccc2OC)CC1	-9	/	34	106	25*	174*	165	38	95
OCCNCC(O)Cn1c2ccccc2c2ccccc21 (stereo not drawn)	0	1.2	-4	52	-14	65	/	/	/
Cc1cc(C(=O)OC(C(=O)Nc2cccc(C(F)(F)F)c2)c2ccccc2)c(C)o1 (stereo not drawn)	-1	0.26	5	145*	3	107	103	2	101
CNC(=S)N1CCN(C(=O)C2CCCO2)CC1 (stereo not drawn)	-4	-0.6	-4	67*[inhibitor]	-2	94	102	0	103
CC1CN(C(=O)COC(=O)c2ccc(Cl)nc2)CC(C)O1 (stereo not drawn)	-3	-0.26	-3	99	0	100	/	/	/
CC(=O)Oc1ccc(C(=O)O)cc1OC(C)=O	9	-0.34	5	107	7	104	/	/	/
COc1cccc(-c2nc(CS(=O)(=O)CC(=O)N3CCc4ccccc4C3)c(C)o2)c1	-3	2.2	3	1.0*[inhibitor]	-19	-3.0*[inhibitor]	101	1	103
CC(=O)Nc1ccc(S(=O)(=O)N2CCN(c3cc(C)nc4ccccc34)CC2)cc1	-11	0.32	-11	103	6	111	/	/	/
COc1cc(-c2nnn(CC(=O)NC3CCS(=O)(=O)C3)n2)ccc1OCc1ccccc1 (stereo not drawn)	-10	0.39	4	0.0*[inhibitor]	-24	0.0*[inhibitor]	105	1	106
CC1CCN(CCCNC(=O)c2ccc3c(=O)n(Cc4ccc(Cl)cc4)c(=S)[nH]c3c2)CC1	-2	-5.1	4	100	0	118	/	/	/
CCNC(=S)Nc1ccc(Oc2ccccc2)cc1	0	0.01	-16	108	8	111	/	/	/
COc1ccc(OC)c(N/C(=N/C(=S)Nc2ccccc2)Nc2nc(C)cc(C)n2)c1	1	1.4	20	48*[inhibitor]	-49	54	88	-4	99
CC1CC(C)(C)CC2(C1)NC(=O)N(CC(=O)N1CCN(S(=O)(=O)c3ccc(F)c(F)c3F)CC1)C2=O (stereo not drawn)	7	/	5	/	/	/	/	/	/
CC(=O)c1ccc(N=C2C(=O)Nc3ccccc32)cc1	-1	/	-4	56*[inhibitor]	-8	20*[inhibitor]	96	-11	95
COC(=O)c1ccc(N2CCN(S(=O)(=O)c3ccc(Br)cc3)CC2)c([N+](=O)[O-])c1	-11	/	1	129*	8	124	97	-5	94
COCCNC(=O)c1n[nH]c2ccccc12	-13	-1.1	-1	70*[inhibitor]	-3	85	105	-2	104
CCC(C)c1ccccc1NC(=O)COC(=O)c1ccc(N2CCCC2)c([N+](=O)[O-])c1 (stereo not drawn)	9	0.76	-7	132*	0	100	104	1	106
CC(=O)Nc1ccc(S(=O)(=O)NNC(=O)c2cc3c4ccccc4n(C)c3s2)cc1	-25	-0.14	-1	105	-5	99	/	/	/
O=C(CSc1ccc(F)cc1)NC1CCCCC1	18	3	-9	2.0*[inhibitor]	-84	1.0*[inhibitor]	106	5	107
C=CCN(C(=O)c1oc2c(Cl)cc(C)cc2c1C)C1CCS(=O)(=O)C1 (stereo not drawn)	-7	/	6	97	-1	100	/	/	/
SMILES	ATG4B inhibitor	Dynein cargo inh	Beta2AR agonist	MEKK3 PB1 HTS	MEKK2 mut-MEK5	MEKK2 WT-MEK5	MEKK2wt confirm	MEKK2mut-MEK5	MEKK3 confirm
CCCCCCCCCCCCCCCC[n+]1ccc(C(N)=O)cc1	33	0.69	15	106	1	139*	157	31	104
Cc1oc(-c2ccccc2F)nc1CS(=O)(=O)CC(=O)NCCN1CCCC1	-6	/	-2	103	0	105	/	/	/
CCOc1ccc(CCNC(=O)COC(=O)c2ccc(C)c([N+](=O)[O-])c2)cc1OCC	4	/	-6	102	5	102	/	/	/
Cc1ccc(-c2n[nH]c(=S)c3ccccc23)cc1S(=O)(=O)NCC1CCCO1 (stereo not drawn)	-21	/	-5	100	1	94	/	/	/
CC(C)(C)NC(=O)CN(Cc1ccco1)C(=O)CCC(=O)Nc1nccs1	-6	/	4	101	1	94	/	/	/
COc1ccccc1N1CCN(C(=O)c2cn(C)c3ccc(S(=O)(=O)N4CCOCC4)cc3c2=O)CC1	-8	/	-3	101	4	104	/	/	/
CC(=O)Nc1ccc(S(=O)(=O)NC(C)(C#N)C2CC2)cc1 (stereo not drawn)	-6	/	-1	98	3	98	/	/	/
CC1CCCC(N2CCN(C(=O)c3ccccc3F)CC2)C1 (stereo not drawn)	-3	/	-2	106	4	102	/	/	/
CCOC(=O)C1CCN(C(=O)COc2ccc(S(=O)(=O)N3CCOCC3)cc2C)CC1	3	/	0	102	0	102	/	/	/
Cn1c(CSCc2ccccc2Cl)n[nH]c1=S	1	1.8	6	96	2	98	/	/	/
O=c1oc2ccccc2c2c1SC(C(F)(F)F)C2 (stereo not drawn)	-5	-0.078	-13	99	3	103	/	/	/
Cn1nc(C(=O)N2CCN(c3ccc([N+](=O)[O-])cc3)CC2)c2c1-c1ccccc1S(=O)(=O)C2	-3	/	2	98	2	95	/	/	/
O=C(C[n+]1cc(-c2ccccc2)n2c1CCCCC2)c1ccc(Cl)cc1	0	1.5	-3	102	25	142*	105	2	94

Screens from PubChem.
